# The list is not random: actives were taken first. Their share in the collection is about 2.8%.
# MC4R antag cAMP: human MC4R antagonism in cAMP assay; MC4R-expressing cells, MTII-stimulated cAMP, LANCE TR-FRET; inhibition, % at 6.5 µM; actives 0.48% (n = 360,000);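 active = inhibition above its plate's cutoff, the mean of tested wells on that plate plus 3 SD, cut at about 29% in these data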;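 note: 0% = Melanotan II alone and 100% = Melanotan II plus saturating MCL0020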
# Target sequence (P32245 whole entry, looked up): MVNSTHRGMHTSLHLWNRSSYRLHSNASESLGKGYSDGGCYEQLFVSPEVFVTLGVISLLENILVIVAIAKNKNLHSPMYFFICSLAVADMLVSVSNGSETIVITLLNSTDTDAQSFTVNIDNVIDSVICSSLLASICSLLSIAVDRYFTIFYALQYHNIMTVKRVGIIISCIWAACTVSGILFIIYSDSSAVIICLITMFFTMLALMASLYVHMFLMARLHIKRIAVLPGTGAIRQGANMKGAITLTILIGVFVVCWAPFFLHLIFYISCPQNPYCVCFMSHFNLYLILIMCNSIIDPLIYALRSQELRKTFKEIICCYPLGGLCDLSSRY
#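 system = U2OS cells with stable human MC4R expression | also added = Melanotan II challenge after compound preincubation | dosing = one concentration, 6.5 µM nominal | incubation = compound 30 min, challenge 1 h, detection 1 h | measured by = TR-FRET with Eu-cAMP and labeled anti-cAMP, 671 nm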
# EBI2 block: blocks human EBI2 receptor beta-arrestin signaling; inhibition, % at 5 µM; actives 0.81% (n = 360,000); P32249; EBI2 beta-arrestin recruitment, luminescence, 7a,25-OHC stimulated; in the data active = inhibition above about 38%;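 note: enzyme fragment complementation signal reports receptor beta-arrestin coupling in cells; 0% = agonist plus DMSO wells and 100% = wells without agonist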
# m5-HT2A agonist: agonists of mouse serotonin 5-HT2A receptor (HTR2A); CHO-K1 mHTR2A beta-arrestin complementation, luminescence; percent of 30 µM serotonin response; activation, % at 7.6 µM; actives 0.66% (n = 360,000);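 active = activation above a run cutoff, the mean activation of all tested compounds plus 3 SD, cut at about 14% in these data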;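 note: 0% = plate median of compound wells and 100% = 30 µM serotonin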
# MC4R ag barr: agonists of human melanocortin 4 receptor (MC4R) beta-arrestin. U2OS MC4R beta-arrestin complementation, luminescence; percent of melanotan II response, DMSO zero. activation, % at 8.9 µM. actives 0.98% (n = 360,000). AID 540308;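 active = activation above a per-plate cutoff, the mean activation of sample wells on that plate plus 3 SD, cut at about 8% in these data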
# EBI2 conf: confirmation of human EBI2 receptor antagonists; shares compounds with EBI2 block; EBI2 beta-arrestin luminescence, 7a,25-OHC antagonism; inhibition, % at 5 µM; actives 29% (n = 2,400); AID 651997;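 active = inhibition of at least 50%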
# EBI2 agonist: EBI2 agonism counter-screen; shares compounds with EBI2 block; EBI2-expressing cells, agonist mode, luminescence, 60 min; 0% vehicle, 100% 7α,25-dihydroxycholesterol control; activation, % at 5 µM; 2,400 tested, under 10 active; AID 652000;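 active = activation of at least 50%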
# bGal cs: inhibits E. coli beta-galactosidase, counter-screen for EBI2 antagonists | inhibition, % at 5 µM | shares compounds with EBI2 block | AID 652176 | actives 1% (n = 2,400) | purified beta-galactosidase, luminescent Galacton Star, 15 min;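 active = replicate-average signal at least 3 plate SD below neutral wells, shown as high inhibition, flagging enzyme-inhibiting false positives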;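 note: 0% = DMSO wells with enzyme and 100% = wells lacking enzyme; higher means stronger loss of beta-gal luminescence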
# An asterisk follows results filed as active; x = no result given.
SMILES,MC4R antag cAMP,EBI2 block,m5-HT2A agonist,MC4R ag barr,EBI2 conf,EBI2 agonist,bGal cs
N#Cc1cc2c(nc1SCC(=O)Nc1sc3c(c1C#N)CCC3)CCCCCC2,8,47*,-2,-3,19,1,6
Cc1cccc(N(C)c2ncnc3onc(-c4ccc(F)cc4)c23)c1C,0,63*,-7,0,27,-2,-7
COc1ccc([C@H]2C[C@H](O)[C@@H](n3cc(COC(=O)c4ccccc4)nn3)CN2C(=O)C2CCCCC2)cc1,7,-1,3,0,x,x,x
CCOc1ccc(N=CNc2ccc(OCC)cc2)cc1,0,56*,1,-1,48,0,4
CC(=O)c1ccc(OCC(=O)N2CCN(S(=O)(=O)c3ccc(Br)s3)CC2)cc1,10,69*,4,-2,39,0,12
COc1cccc(CNCc2ccc(OC)cc2OC)c1,10,-9,0,-1,x,x,x
CCCN(CCC)Cc1c(C(=O)N/N=C/c2c[nH]c3ccccc23)nnn1-c1nonc1N,2,7,-4,4,x,x,x
COc1ccc(NC(=O)N2CCN(c3ccc([N+](=O)[O-])cc3)CC2)cc1,7,62*,4,1,41,2,11
CCOc1ccc2oc(C(=O)OCC(=O)NC3CCCCC3)c(C)c2c1,2,8,-4,6,x,x,x
CCOc1ccc(N2CC(C(=O)Nc3ccc(S(=O)(=O)N4CCCC4)cc3)CC2=O)cc1 (configuration not stated),13,53*,-6,-3,44,1,2
COc1cccc(-c2cc(C(=O)Nc3cccnc3Cl)no2)c1,0,7,5,-2,x,x,x
COc1ccccc1-c1cnc2c(Nc3cccc(OC(F)(F)C(F)F)c3)nccn12,15,68*,1,-2,41,-1,-12
CCCCN(C(=O)c1ccc([N+](=O)[O-])s1)c1c(N)n(CC(C)C)c(=O)[nH]c1=O,7,-23,5,-2,x,x,x
COc1cccc(CNC(=O)C2CCC(=O)N(CC3CCCCC3)C2)c1OC (configuration not stated),8,-18,9,1,x,x,x
CCOC(=O)CC(NC(=O)Cc1ccc(F)cc1)c1ccccc1Cl (configuration not stated),4,3,0,-3,x,x,x
COc1ccc(CCC(=O)N2CCN(S(=O)(=O)c3cccc(Cl)c3)CC2)cc1,2,72*,-5,1,47,0,-17
O=C(Nc1ccc(Cl)cc1)N1CCN(c2ccc3nnc(-c4ccc(F)cc4)n3n2)CC1,14,48*,-2,0,49,-2,-8
COc1ccc(N2CCN(C(=O)c3cc(=O)c4ccc(C)cc4o3)CC2)cc1,-4,50*,-8,-1,49,-2,-16
Cc1cccc(Oc2nc3ccccn3c(=O)c2/C=C(\C#N)C(=O)NC2CCS(=O)(=O)C2)c1C (configuration not stated),10,-5,-1,1,x,x,x
CCOc1cc(N2CCOCC2)c(OCC)cc1NC(=O)COC(=O)c1cccc2ccccc12,9,55*,-2,0,42,0,-22
COc1ccc(/C=N/n2cnn(Cc3ccccc3Cl)c2=S)cc1,8,49*,-1,-1,45,-1,-11
CCOC(=O)c1sc(N)c(C(=O)Nc2ccccc2OC)c1C,-5,11,-3,3,x,x,x
CCOc1cccc(-c2nn(-c3ccccc3)cc2/C=C(/C#N)C(=O)NCCCn2ccnc2)c1,1,40*,-6,6,14,1,8
O=C(C1CCN(S(=O)(=O)c2cccc3cccnc23)CC1)N1CCn2c1nc1ccccc12,20,92*,-33,-7,84*,-5,86*
COc1ccc2c(C(=O)CCl)c[nH]c2c1,22,-3,1,-1,x,x,x
SMILES,MC4R antag cAMP,EBI2 block,m5-HT2A agonist,MC4R ag barr,EBI2 conf,EBI2 agonist,bGal cs
COc1ccc([C@H]2CC(=O)C=C(c3cccc(C(C)C)c3)C2)cc1,3,4,-5,3,x,x,x
OCCCNc1cc(-c2ccccc2)nc2cc(-c3ccc(F)cc3)nn12,13,55*,1,2,49,-1,-6
N=C1/C(=C\c2ccc(-c3cc(Cl)cc(Cl)c3)o2)C(=O)N=C2SC=C(c3ccccc3)N12,14,17,4,-3,x,x,x
COC(=O)[C@@]12C[C@@H](CC(=O)N3CCN(C(=O)c4ccco4)CC3)C(=O)N(Cc3ccc4c(c3)OCO4)C1=CCC(C)(C)C2,x,-2,0,x,x,x,x
O=C(CCNC(=O)N1CCn2c1nc1ccccc12)NCc1ccccc1Cl,2,2,2,-3,x,x,x
CCOC(=O)C1=C(C)Nc2sc(C(=O)c3ccc(C)cc3)c(N)c2C1c1ccc(C(=O)OC)cc1 (configuration not stated),5,32,5,-3,x,x,x
CC(C)Oc1ccc(CN2CCC2(C)C(=O)Nc2cnc3ccccc3c2)cc1 (configuration not stated),7,23,0,3,x,x,x
CCC(C)c1ccccc1NC(=O)c1cccc(-n2cnnn2)c1 (configuration not stated),4,2,0,-1,x,x,x
O=C(COc1ccc(Cl)cc1)Nc1ccc(N2CCN(C(=O)c3ccco3)CC2)cc1,-7,54*,2,1,33,0,4
N#Cc1c(Nc2ccccc2)c(/C=N/N=C/c2ccccc2)c[nH]c1=O,14,96*,5,2,85*,-2,-6
O=[N+]([O-])c1ccc(N2CCN(C(=S)NCc3ccc(Cl)cc3)CC2)cc1,15,52*,-7,-4,32,2,9
CCOc1ccc(NC(=S)NN(C)C(=S)Nc2ccc(OCC)cc2)cc1,-2,78*,2,-1,38,0,-15
CC(C)C[C@H]1CNC(=S)N1C[C@H]1CCCN1C[C@H](CC(C)C)N1C[C@H](Cc2ccc(O)cc2)N(CCc2ccccc2)C1=S,x,43*,-1,x,14,1,8
CCN(CC(=O)Nc1ccc2c(c1)OCCO2)C(=O)COc1cc(C)ccc1Cl,3,-2,-6,-2,x,x,x
CCOc1ccc2nc(NC(=O)C3CSC4(C)CCC(=O)N34)sc2c1 (configuration not stated),18,0,4,0,x,x,x
COc1ccc(Cl)cc1C(=O)Nc1ccccc1N1CCCCC1,9,16,-3,-2,x,x,x
CCc1nc2c(OCc3ccc(F)c(F)c3)cccn2c1N(C)C(=O)c1ccc(C)cc1,0,19,-5,-1,x,x,x

# From PubChem BioAssay
